Results reported in ChEMBL document CHEMBL3259591, “Three new cembranoid-type diterpenes from Red Sea soft coral Sarcophyton glaucum: isolation and antiproliferative activity against HepG2 cells” (Eur J Med Chem, 2014).

Assays:
Vero = assay: Cytotoxicity against african green monkey Vero cells after 96 hrs […]; type: cell-based; details: chlorocebus sabaeus
How it was run: (§1)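 Cells seeded at 10 × 10^3/well and held 24 h at 37 °C, 5% CO2. Serum-free RPMI-1640 then added with sample at final 1000, 500, 200, 100, 50, 20, 10 µg/mL (DMSO ≤1% v/v). Incubated 96 h, then rinsed and fixed in 3.7% formaldehyde in saline for ≥20 min. IC50 taken as 50% loss of monolayer, from a straight-line fit of dose-response data.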

MCF7 = assay: Cytotoxicity against human MCF7 cells after 96 hrs by […]; type: functional, cell-based; details: MCF7, 96 h; how it was run: as §1
A549 = assay: Cytotoxicity against human A549 cells after 96 hrs by […]; type: functional, cell-based; details: A549, 96 h; how it was run: as §1
PC-3 [1] = assay: Induction of apoptosis in human PC3 cells assessed as viable cells after 24 hrs using annexin V/propidium iodide double staining by flow cytometry (reference value: 99.60 %); type: functional
PC-3 [2] = assay: Cell cycle arrest in human PC3 cells assessed as increase in cells at G0/G1-phase after 24 hrs by flow cytometry (reference value: 49.80 +/- 0.6%); type: functional
PC-3 [3] = assay: Induction of apoptosis in human PC3 cells assessed as early apoptotic cells after 24 hrs using annexin V/propidium iodide double staining by flow cytometry (reference value: 0.00 %); type: functional
HepG2 [4] = assay: Cytotoxicity against human HepG2 cells after 96 hrs by […]; type: functional, cell-based; details: HepG2, 96 h; how it was run: as §1
PC-3 [5] = assay: Induction of apoptosis in human PC3 cells assessed as necrotic cells after 24 hrs using annexin V/propidium iodide double staining by flow cytometry (reference value: 0.640.36 %); type: functional
PC-3 [6] = assay: Cell cycle arrest in human PC3 cells assessed as reduction in cells at S-phase after 24 hrs by flow cytometry (reference value: 32.12 +/- 0.9%); type: functional; set-up: scale not given: the % may be the effect or the level left
PC-3 [7] = assay: Induction of apoptosis in human PC3 cells assessed as late apoptotic cells after 24 hrs using annexin V/propidium iodide double staining by flow cytometry (reference value: 0.03 %); type: functional
PC-3 [8] = assay: Cytotoxicity against human PC3 cells after 96 hrs […]; type: functional, cell-based; details: PC-3, 96 h; how it was run: as §1
PC-3 [9] = assay: Induction of apoptosis in human PC3 cells assessed as increase in caspase-3 concentration by colorimetric assay relative to untreated control; type: functional
HepG2 [10] = assay: Induction of apoptosis in human HepG2 cells assessed as late apoptotic cells after 24 hrs using annexin V/propidium iodide double staining by flow cytometry (reference value: 0.01 %); type: functional
HepG2 [11] = assay: Induction of apoptosis in human HepG2 cells assessed as viable cells after 24 hrs using annexin V/propidium iodide double staining by flow cytometry (reference value: 99.35 %); type: functional
HepG2 [12] = assay: Induction of apoptosis in human HepG2 cells assessed as increase in caspase-3 concentration by colorimetric assay relative to untreated control; type: functional
HepG2 [13] = assay: Cell cycle arrest in human HepG2 cells assessed as increase in cells at G0/G1-phase after 24 hrs by flow cytometry (reference value: 44.74 +/- 0.6%); type: functional
HepG2 [14] = assay: Induction of apoptosis in human HepG2 cells assessed as necrotic cells after 24 hrs using annexin V/propidium iodide double staining by flow cytometry (reference value: 0.64 %); type: functional
HepG2 [15] = assay: Cell cycle arrest in human HepG2 cells assessed as reduction in cells at S-phase after 24 hrs by flow cytometry (reference value: 43.65 +/- 1.1%); type: functional; set-up: scale not given: the % may be the effect or the level left
HepG2 [16] = assay: Induction of apoptosis in human HepG2 cells assessed as early apoptotic cells after 24 hrs using annexin V/propidium iodide double staining by flow cytometry (reference value: 0.00 %); type: functional

Compound	Activity (Vero)	IC50 (MCF7) [µM]	IC50 (A549) [µM]	Activity (PC-3 [1]) [%]	Activity (PC-3 [2]) [%]	Activity (PC-3 [3]) [%]	IC50 (HepG2 [4]) [µM]	Activity (PC-3 [5]) [%]	Activity (PC-3 [6]) [%]	Activity (PC-3 [7]) [%]	IC50 (PC-3 [8]) [µM]	fold change (FC) (PC-3 [9])	Activity (HepG2 [10]) [%]	Activity (HepG2 [11]) [%]	fold change (FC) (HepG2 [12])	Activity (HepG2 [13]) [%]	Activity (HepG2 [14]) [%]	Activity (HepG2 [15]) [%]	Activity (HepG2 [16]) [%]
C=C1CC[C@@H]2[C@H]([C@@H]3[C@H](C)CC[C@H]13)C2(C)C	Non-toxic	20	98.4	91.85	64.83	1.63	20	4.34	23.29	2.18	9.3	2.1	–	–	–	–	–	–	–
C/C1=C/C2OC(C)(CCCC/C(C)=C\CC1)C(O)C2C(C)C (stereo not drawn)	Non-toxic	–	197	–	–	–	20	–	–	–	31.5	–	2.18	93.61	2.6	53.57	2.99	8.33	1.22
CC1=C2CC[C@@H]3O[C@]3(C)CC/C(C)=C/CC/C(C)=C/[C@@H]2OC1=O	Non-toxic	25	73.8	–	–	–	94	–	–	–	216	–	–	–	–	–	–	–	–
CC1=C2CC[C@H]3O[C@]3(C)CC/C(C)=C\CC/C(C)=C/[C@H]2OC1=O	Non-toxic	29	201	–	–	–	20	–	–	–	112	–	1.76	93.93	2	51.9	3.08	7.11	1.23
COc1cccc2c1C(=O)c1c(O)c3c(c(O)c1C2=O)C[C@@](O)(C(=O)CO)C[C@@H]3O[C@H]1C[C@H](N)[C@H](O)[C@H](C)O1 [DOXORUBICIN]	Non-toxic	–	–	–	–	–	0.48	–	–	–	0.5	–	–	–	–	–	–	–	–
